For one assay, the system named is Mus musculus. Description: Analgesic activity was measured by acetic acid writhing test in mouse by giving subcutaneous injection. It counts as functional. More on the design: unit not given here. In short, it runs like this:
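Male albino Charles River mice (18–22 g), five per dose, at least three doses per ED50. Salts are given in distilled water; free bases are dissolved with dilute HCl and then diluted with water. Drug is given s.c. 15 min before i.p. 0.5% HOAc (0.4 mL). Writhes are counted for 20 min, starting 5 min post-HOAc, and compared with controls. ED50 with 95% confidence limits by Litchfield–Wilcoxon.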
(In general: An intraperitoneal irritant provokes the stretching counted in writhing tests.)

Another assay relates to Rattus norvegicus. Nature of the assay: Analgesic activity measured by rat tail flick assay following s.c. administration. It counts as functional. Set-up: unit not given here. In short, it runs like this:
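Male albino rats (100–120 g). Two control reaction times are taken 30 min apart before dosing. For agonist activity, test drug is given subcutaneously with no morphine, and tail-flick reaction time is retested 20 min postdrug. Activity is judged against control groups. ED50 values with 95% confidence limits are obtained by Litchfield–Wilcoxon.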
On the technique in general: In hot-plate and tail-flick tests a longer latency is read as antinociception.

For the molecule `COc1ccc2c3c1O[C@H]1C(=O)C[C@H](C(C)(C)C)C4C(C2)N(C)CCC341` (stereo partly specified), the results for the ED50 with Mus musculus and with Rattus norvegicus were 17.6 and more than 25, respectively.

Molecule `CCC[C@H]1CC(=O)[C@@H]2Oc3c(OC)ccc4c3C23CCN(C)C(C4)C13` (stereo partly specified) returned an ED50 in the assay on Mus musculus of 17.5.

As for `CC[C@@H]1CC(=O)[C@@H]2Oc3c(OC)ccc4c3C23CCN(C)C(C4)C13` (stereo partly specified), the ED50 was 3 in the assay with Mus musculus and more than 30 in the assay on Rattus norvegicus.

Turning to `COc1ccc2c3c1O[C@H]1C(=O)C[C@H](C4CC4)C4C(C2)N(C)CCC341` (stereo partly specified), the ED50 with Mus musculus is listed as 42; in the assay on Rattus norvegicus, more than 25.

As to `COc1ccc2c3c1O[C@H]1C(=O)C[C@H](C)C4C(C2)N(C)CCC341` (stereo partly specified), the ED50 with Mus musculus was 4.9; in the assay on Rattus norvegicus, 10.2.

On to `CCCC[C@H]1CC(=O)[C@@H]2Oc3c(OC)ccc4c3C23CCN(C)C(C4)C13` (stereo partly specified), for which the ED50 was 27 with Mus musculus and more than 50 in the assay with Rattus norvegicus.

For the molecule `CCC[C@@H]1CC(=O)[C@@H]2Oc3c(OC)ccc4c3C23CCN(C)C(C4)C13` (stereo partly specified), the ED50 with Mus musculus and with Rattus norvegicus was more than 25 in each case.

In the case of `C=C[C@H]1CC(=O)[C@@H]2Oc3c(OC)ccc4c3C23CCN(C)C(C4)C13` (stereo partly specified), the ED50 in the assay on Mus musculus was found to be 13.8; in the assay with Rattus norvegicus, 130.

As to `CC[C@H]1CC(=O)[C@@H]2Oc3c(OC)ccc4c3C23CCN(C)C(C4)C13` (stereo partly specified), the ED50 in the assay on Mus musculus is recorded as 1.8; in the assay with Rattus norvegicus, 20.3.

As to `CCCCCCCC[C@H]1CC(=O)[C@@H]2Oc3c(OC)ccc4c3C23CCN(C)C(C4)C13` (stereo partly specified), the values for the ED50 with Mus musculus and in the assay with Rattus norvegicus were 25.9 and more than 50, respectively.

On to `CCC(C)[C@H]1CC(=O)C2Oc3c(OC)ccc4c3C23CCN(C)C(C4)C13` (single isomer, unassigned; form 2), for which the ED50 with Mus musculus was found to be 14.1.

Turning to `COc1ccc2c3c1O[C@H]1C(=O)C[C@H](C(C)C)C4C(C2)N(C)CCC341` (stereo partly specified), the ED50 in the assay on Mus musculus was 21.7; in the assay with Rattus norvegicus, more than 55.

Turning to `COc1ccc2c3c1O[C@H]1C(=O)C[C@@H](C)C4C(C2)N(C)CCC341` (stereo partly specified), the ED50 is 2 in the assay with Mus musculus and 3.8 in the assay on Rattus norvegicus.

On to `COc1ccc2c3c1O[C@H]1C(=O)C[C@H](c4ccccc4)C4C(C2)N(C)CCC341` (stereo partly specified), for which the ED50 in the assay on Mus musculus was more than 50.

`CCC(C)[C@H]1CC(=O)C2Oc3c(OC)ccc4c3C23CCN(C)C(C4)C13` (single isomer, unassigned; form 1) registered an ED50 in the assay on Mus musculus of more than 25.

Consider `C=C(C)[C@H]1CC(=O)[C@@H]2Oc3c(OC)ccc4c3C23CCN(C)C(C4)C13` (stereo partly specified), for which, in the assay with Mus musculus, the ED50 is listed as more than 50.

On to `CC[C@H]1CC(=O)[C@@H]2Oc3c(O)ccc4c3C23CCN(C)C(C4)C13` (stereo partly specified), for which the results for the ED50 in the assay with Mus musculus and in the assay on Rattus norvegicus were 0.41 and 1.12, respectively.

Take `C[C@H]1CC(=O)[C@@H]2Oc3c(O)ccc4c3C23CCN(C)C(C4)C13` (stereo partly specified): the results for the ED50 in the assay with Mus musculus and with Rattus norvegicus were 0.24 and 1.6, respectively.

For the origin of these results see ChEMBL document CHEMBL1121387, “Analgesic narcotic antagonists. 1. 8 beta-Alkyl-, 8 beta-acyl-, and 8 beta-(tertiary alcohol)dihydrocodeinones and -dihydromorphinones” (1980).
